Measured values: ChEMBL document CHEMBL2146397, “The Substrate-Activity-Screening methodology applied to receptor tyrosine kinases: a proof-of-concept study” (Eur J Med Chem, 2012)
Calls of active or inactive are those of the source. No cut-off for these calls is given here. Numbered stars: 1 amine (or outer) side, 2 acyl side, 3 side chain; on linkers, the order of the positions; unused ones are H or OH. Square brackets hold non-standard residues; d marks the D form. Peptide text beside a SMILES is read from it. X7 = O=C([C@H](Cc1ccc(C(O)P(=O)(O)O)cc1)N[*:1])[*:2]; Phe(4-Cl) = N[C@@H](Cc1ccc(Cl)cc1)C(=O)O; 3Pal = N[C@@H](Cc1cccnc1)C(=O)O

Assays:
[1] = molecular target: T1, Insulin-like growth factor 1 receptor (Homo sapiens, UniProt P08069); test: Activity at pre-activated human GST-His6-tagged IGF-1R expressed in Sf9 cells assessed as initial phosphorylation rate at 10 uM measured every 2 mins for 60 mins by Michaelis-Menten constant based ADP Quest assay
T1 sequence (P08069 31-736 limits assumed): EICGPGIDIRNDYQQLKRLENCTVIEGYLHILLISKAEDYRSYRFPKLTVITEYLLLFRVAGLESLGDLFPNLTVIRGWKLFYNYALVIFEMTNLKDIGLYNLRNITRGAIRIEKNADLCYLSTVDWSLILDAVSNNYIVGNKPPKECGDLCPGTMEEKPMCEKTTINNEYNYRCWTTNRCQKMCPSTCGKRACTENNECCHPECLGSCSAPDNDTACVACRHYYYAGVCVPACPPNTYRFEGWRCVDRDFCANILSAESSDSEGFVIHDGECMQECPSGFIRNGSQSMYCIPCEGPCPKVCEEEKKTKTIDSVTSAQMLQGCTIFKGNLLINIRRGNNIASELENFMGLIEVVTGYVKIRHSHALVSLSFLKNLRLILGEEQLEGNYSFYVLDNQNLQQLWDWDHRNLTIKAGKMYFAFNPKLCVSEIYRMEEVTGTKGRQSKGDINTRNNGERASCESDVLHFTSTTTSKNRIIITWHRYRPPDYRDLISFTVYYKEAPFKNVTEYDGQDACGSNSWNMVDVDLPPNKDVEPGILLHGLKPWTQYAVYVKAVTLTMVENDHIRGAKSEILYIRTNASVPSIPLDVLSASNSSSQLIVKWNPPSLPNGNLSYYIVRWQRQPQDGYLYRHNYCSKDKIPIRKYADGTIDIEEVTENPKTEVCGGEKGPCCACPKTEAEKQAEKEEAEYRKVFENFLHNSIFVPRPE
T1 sequence (P08069 741-1367 limits assumed): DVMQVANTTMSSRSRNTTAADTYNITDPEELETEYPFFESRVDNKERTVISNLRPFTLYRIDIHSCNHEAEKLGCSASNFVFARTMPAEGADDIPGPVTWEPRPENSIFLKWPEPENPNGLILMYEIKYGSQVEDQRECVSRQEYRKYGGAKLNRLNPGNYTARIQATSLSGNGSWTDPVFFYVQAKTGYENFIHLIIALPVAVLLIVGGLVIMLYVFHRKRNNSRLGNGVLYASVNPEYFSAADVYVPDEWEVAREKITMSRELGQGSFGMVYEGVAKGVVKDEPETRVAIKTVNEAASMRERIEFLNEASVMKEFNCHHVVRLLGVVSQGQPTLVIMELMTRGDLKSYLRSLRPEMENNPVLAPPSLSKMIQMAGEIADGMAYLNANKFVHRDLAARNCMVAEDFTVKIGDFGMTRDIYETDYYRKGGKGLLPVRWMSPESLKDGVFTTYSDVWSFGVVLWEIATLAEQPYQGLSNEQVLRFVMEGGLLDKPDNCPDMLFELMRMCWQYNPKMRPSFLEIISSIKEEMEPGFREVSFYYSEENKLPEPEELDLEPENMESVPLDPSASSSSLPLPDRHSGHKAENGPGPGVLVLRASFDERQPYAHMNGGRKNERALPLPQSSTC
Summary of the method: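 Reaction buffer was the same plus 0.1 mg/mL BSA, with kinase, peptide substrate and detection reagents. Started with ATP; fluorescence read every 2 min for 60 min; 3 independent experiments.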

[2] = Solubility of the compound at >1 mM; type: physicochemical
[3] = molecular target: T1, Insulin-like growth factor 1 receptor; test: Activity at pre-activated human GST-His6-tagged IGF-1R expressed in Sf9 cells up to 1 mM measured every 2 mins for 60 mins by Michaelis-Menten constant based ADP Quest assay
Summary of the method: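 Reactions used the same buffer plus 0.1 mg/mL BSA, pre-activated GST-His6-IGF-1R, peptide substrate titrated up to 1 mM, and ADP Quest reagents. ATP started the reaction. Fluorescence was read every 2 min for 60 min. KM came from a Michaelis-Menten fit, n = 3 independent experiments.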

[4] = molecular target: T1, Insulin-like growth factor 1 receptor; test: Inhibition of pre-activated human GST-His6-tagged IGF-1R expressed in Sf9 cells using Ac-EAEDEPEGDYFEWLE-NHMe as substrate after 25 mins by luminescence assay

| Activity [1] | solubility [2] | Compound | other results |
| --- | --- | --- | --- |
|  | Insoluble | CNC(=O)[C@@H](Cc1c[nH]c2ccccc12)NC(=O)[C@H](CCC(=O)O)NC(=O)[C@H](Cc1ccccc1)NC(=O)[C@H](Cc1ccc(O)cc1)NC(=O)[C@H](Cc1cccnc1)NC(C)=O |  |
|  | Insoluble | CNC(=O)[C@H](Cc1ccc(Cl)cc1)NC(=O)[C@H](CCC(=O)O)NC(=O)[C@H](Cc1ccccc1)NC(=O)[C@H](Cc1ccc(O)cc1)NC(=O)[C@H](Cc1cccnc1)NC(C)=O (Ac-[3Pal]YFE[Phe(4-Cl)]-NHMe) |  |
|  | Insoluble | CNC(=O)[C@@H](Cc1c[nH]c2ccccc12)NC(=O)[C@H](CCC(=O)O)NC(=O)[C@H](Cc1ccccc1)NC(=O)[C@H](Cc1ccc(O)cc1)NC(=O)[C@H](CCC(=O)O)NC(C)=O |  |
| 0.17 nM/s |  | CNC(=O)[C@H](Cc1c[nH]c2ccccc12)NC(=O)[C@H](CCC(=O)O)NC(=O)[C@H](Cc1ccccc1)NC(=O)[C@H](Cc1ccc(O)cc1)NC(C)=O (HELM PEPTIDE1{[ac].Y.F.E.W.[CN[*:1]]}$$$$V2.0) |  |
| 3.4 nM/s |  | CNC(=O)[C@H](Cc1ccc2ccccc2c1)NC(=O)[C@H](CCC(=O)O)NC(=O)[C@H](Cc1ccccc1)NC(=O)[C@H](Cc1ccc(O)cc1)NC(=O)[C@H](CC(=O)O)NC(C)=O (HELM PEPTIDE1{[ac].D.Y.F.E.[O=C([C@H](Cc1ccc2ccccc2c1)N[*:1])[*:2]].[CN[*:1]]}$$$$V2.0) |  |
| 0.24 nM/s |  | CNC(=O)[C@H](Cc1ccc2ccccc2c1)NC(=O)CNC(=O)[C@H](Cc1ccccc1)NC(=O)[C@H](Cc1ccc(O)cc1)NC(=O)[C@H](CC(=O)O)NC(C)=O (HELM PEPTIDE1{[ac].D.Y.F.G.[O=C([C@H](Cc1ccc2ccccc2c1)N[*:1])[*:2]].[CN[*:1]]}$$$$V2.0) |  |

Continued, compound first:

| Compound | Activity [1] | solubility [2] | other results |
| --- | --- | --- | --- |
| CNC(=O)[C@H](Cc1c[nH]c2ccccc12)NC(=O)[C@H](CCC(=O)O)NC(=O)[C@H](Cc1ccccc1)NC(=O)[C@H](Cc1ccc(O)cc1)NC(=O)[C@H](Cc1cccnc1)NC(C)=O | 0.4 nM/s | Insoluble |  |
| CNC(=O)[C@H](Cc1c[nH]c2ccccc12)NC(=O)[C@H](CCC(=O)O)NC(=O)[C@H](Cc1ccccc1)NC(=O)[C@@H](N)Cc1ccc(O)cc1 (HELM PEPTIDE1{Y.F.E.W.[CN[*:1]]}$$$$V2.0) |  |  | Activity [3]: inactive |
| CNC(=O)[C@H](Cc1ccc(Cl)cc1)NC(=O)[C@H](CCC(=O)O)NC(=O)[C@H](Cc1ccccc1)NC(=O)[C@H](Cc1ccc(C(O)P(=O)(O)O)cc1)NC(=O)[C@H](Cc1cccnc1)NC(C)=O (stereo partly specified) (Ac-[3Pal][X7]FE[Phe(4-Cl)]-NHMe) |  |  | IC50 [4]: 489 µM |
| CNC(=O)[C@H](Cc1ccccc1)NC(=O)[C@H](CCC(=O)O)NC(=O)[C@H](Cc1ccccc1)NC(=O)[C@H](Cc1ccc(O)cc1)NC(=O)[C@@H]1CCC[C@H]1C(=O)O (HELM PEPTIDE1{[O=C(O)[C@@H]1CCC[C@H]1C(=O)[*:2]].Y.F.E.F.[CN[*:1]]}$$$$V2.0) | 3.8 nM/s |  |  |
